Calls of active or inactive are those of the source. The rule behind the calls is not given here.
What was measured:
[1] = test system: NALM-6; assay: Cytostatic activity against eFluor670-labelled human NALM6 cells assessed as live cells at 2 umol/L measured on day 5 by Hoechst-33258 staining-based FACS analysis (reference value: 98.6%); format: functional
[2] = test system: REH; assay: Cytostatic activity against eFluor670-labelled human REH cells assessed as live cells at 2 umol/L measured on day 3 by Hoechst-33258 staining-based FACS analysis (reference value: 90.2%); format: functional
[3] = test system: REH; assay: Inhibition of P70S6K in human REH cells assessed as decrease in phosphorylated P70S6K expression at EC50 by immunoblot analysis; format: cell-based; details: TDE = time-dependent effect
In short: (§1)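 Cells prepared as for RT-qPCR (7.5 × 10^5 cells/mL). Treated either with the line-specific EC50 concentration over a time course, or 24 h with graded concentrations up to that EC50. Cells washed with phosphatase inhibitors and lysed in RIPA; 40 μg protein per lane on SDS-PAGE, then nitrocellulose. Immunoblotted for C-MYC, P70S6K, p-P70S6K (Ser424) and actin.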

[4] = Cytotoxicity against PHA/LPS-stimulated CD3-positive T-lymphocytes in eFluor670-labeled human PBMC assessed as division index at 2 umol/L administered post 18 hrs of PHA/LPS-stimulation measured after 72 hrs by Hoechst-33258 staining-based FACS analysis (reference value: 0.381); format: toxicity; details: t-cell, 2 µM
[5] = test system: Jurkat; assay: Cytostatic activity against eFluor670-labelled human Jurkat cells assessed as live cells at 2 umol/L measured on day 2 by Hoechst-33258 staining-based FACS analysis (reference value: 97%); format: functional
[6] = test system: REH; assay: Cytostatic activity against eFluor670-labelled human REH cells assessed as live cells at 2 umol/L measured on day 4 by Hoechst-33258 staining-based FACS analysis (reference value: 88%); format: functional
[7] = Downregulation of P70S6K protein expression in human REH cells at EC50 measured after 24 hrs by immunoblot analysis; format: functional, cell-based; in short: as §1
[8] = test system: NALM-6; assay: Cytostatic activity against human NALM6 cells assessed as population doubling level at 2 umol/L after 6 days using Burker counting chamber (reference value: 3.44); format: functional
In short: (§2)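 Cells were seeded at 2.5 × 10^5 cells/mL in DMSO-containing medium, with or without 2 μmol/L compound. Cells were counted daily in a Bürker chamber. PDL was calculated as log(Nf/N0)/log 2 over 6 days. Values are mean ± SD of three experiments, compared with DMSO controls.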

[9] = test system: NALM-6; assay: Decrease in C-MYC mRNA level in human NALM6 cells at EC50 measured after 24 hrs by RT-qPCR analysis; format: functional, cell-based
[10] = test system: Jurkat; assay: Cytostatic activity against human Jurkat cells at 2 umol/L measured after 2 to 3 days using Burker counting chamber; format: functional, cell-based; in short: as §2
[11] = test system: NALM-6; assay: Cytostatic activity against eFluor670-labelled human NALM6 cells assessed as live cells at 2 umol/L measured on day 3 by Hoechst-33258 staining-based FACS analysis (reference value: 98.6%); format: functional
[12] = molecular target: Myc proto-oncogene protein (Homo sapiens) (UniProt P01106); assay: Inhibition of C-MYC in human Jurkat cells assessed as decrease in LDHA level at EC50 measured after 24 hrs by RT-qPCR analysis; format: cell-based
[13] = Downregulation of P70S6K protein expression in human Jurkat cells up to 20 umol/L measured after 24 hrs by immunoblot analysis; format: functional, cell-based; in short: as §1
[14] = test system: NALM-6; assay: Cytostatic activity against eFluor670-labelled human NALM6 cells assessed as live cells at 2 umol/L measured on day 4 by Hoechst-33258 staining-based FACS analysis (reference value: 98.6%); format: functional
[15] = test system: NALM-6; assay: Cytostatic activity against eFluor670-labelled human NALM6 cells assessed as live cells at 2 umol/L measured on day 1 by Hoechst-33258 staining-based FACS analysis (reference value: 95.5%); format: functional
[16] = molecular target: Myc proto-oncogene protein (Homo sapiens) (UniProt P01106); assay: Inhibition of C-MYC in human NALM6 cells assessed as decrease in GLS level at EC50 measured after 24 hrs by RT-qPCR analysis; format: cell-based; details: NALM-6
[17] = Cytotoxicity against CD14+ monocytes in human PBMC population assessed as viable cells at 100 umol/L measured after 24 hrs by Hoechst-33258 staining-based FACS analysis (reference value: 13.8%); format: toxicity, cell-based, Monocyte; details: read-out: Activity
In short: (§3)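 PBMC were isolated from blood on a Ficoll-Paque gradient and seeded at 1 × 10^5 cells/well in 400 μL RPMI1640. Cells were exposed to a range of compound concentrations for 24 h. Viable CD3+, CD14+ and CD20+ populations were measured as Hoechst 33258-negative singlets by flow cytometry. EC50 was obtained by five-parameter nonlinear regression.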

[18] = test system: REH; assay: Cytostatic activity against eFluor670-labelled human REH cells assessed as live cells at 2 umol/L measured on day 5 by Hoechst-33258 staining-based FACS analysis (reference value: 85.6%); format: functional
[19] = molecular target: Myc proto-oncogene protein (Homo sapiens) (UniProt P01106); assay: Inhibition of C-MYC in human Jurkat cells assessed as decrease in PKM2 level at EC50 measured after 24 hrs by RT-qPCR analysis; format: cell-based
[20] = test system: REH; assay: Inhibition of P70S6K in human REH cells assessed as decrease in C-MYC expression measured after 24 hrs by immunoblot analysis; format: cell-based; in short: as §1
[21] = test system: NALM-6; assay: Inhibition of P70S6K in human NALM6 cells assessed as decrease in C-MYC expression measured after 24 hrs by immunoblot analysis; format: cell-based; in short: as §1
[22] = test system: REH; assay: Inhibition of P70S6K in human REH cells assessed as decrease in phosphorylated P70S6K expression measured after 24 hrs by immunoblot analysis; format: cell-based; in short: as §1
[23] = test system: REH; assay: Cytostatic activity against eFluor670-labelled human REH cells assessed as live cells at 2 umol/L measured on day 1 by Hoechst-33258 staining-based FACS analysis (reference value: 89.8%); format: functional
[24] = test system: REH; assay: Cytostatic activity against eFluor670-labelled human REH cells assessed as live cells at 2 umol/L measured immediately after compound addition by Hoechst-33258 staining-based FACS analysis (reference value: 44.1%); format: functional
[25] = Cytotoxicity against human PBMC assessed as reduction in viable cells measured after 24 hrs by Hoechst-33258 staining-based FACS analysis; format: toxicity, cell-based
In short: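 Human PBMC isolated on a Ficoll-Paque gradient, seeded at 1 × 10^5 cells/well in RPMI1640. Exposed 24 h to a compound concentration range; medium and DMSO negative controls. Cells stained with Hoechst 33258 and read by flow cytometry; live-cell percentage from Hoechst-negative singlets. EC50 by five-parameter nonlinear regression.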

[26] = Cytotoxicity against CD14+ monocytes in human PBMC population assessed as reduction in viable cells measured after 24 hrs by Hoechst-33258 staining-based FACS analysis; format: toxicity, cell-based, Monocyte; in short: as §3
[27] = Cytotoxicity against PHA/LPS-stimulated CD3-positive T-lymphocytes in eFluor-670-labeled human PBMC assessed as proliferation index at 2 umol/L administered post 18 hrs of PHA/LPS-stimulation measured after 72 hrs by Hoechst-33258 staining-based FACS analysis (reference value: 1.58); format: toxicity; details: t-cell, 2 µM
In short: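 PBMC were labelled with 1 μmol/L CPD, stimulated with PHA (5 μg/mL) plus LPS (1 μg/mL), and seeded at 3 × 10^5 cells/well in 300 μL. Compound was added after 18 h and left for 72 h. Cells were stained with anti-CD3. Unstimulated cells set the CPD+ gate. Proliferation index, division index and % divided were calculated for CPD+CD3+ Hoechst-negative cells.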

Myc proto-oncogene protein (Homo sapiens), sequence (P01106 whole entry): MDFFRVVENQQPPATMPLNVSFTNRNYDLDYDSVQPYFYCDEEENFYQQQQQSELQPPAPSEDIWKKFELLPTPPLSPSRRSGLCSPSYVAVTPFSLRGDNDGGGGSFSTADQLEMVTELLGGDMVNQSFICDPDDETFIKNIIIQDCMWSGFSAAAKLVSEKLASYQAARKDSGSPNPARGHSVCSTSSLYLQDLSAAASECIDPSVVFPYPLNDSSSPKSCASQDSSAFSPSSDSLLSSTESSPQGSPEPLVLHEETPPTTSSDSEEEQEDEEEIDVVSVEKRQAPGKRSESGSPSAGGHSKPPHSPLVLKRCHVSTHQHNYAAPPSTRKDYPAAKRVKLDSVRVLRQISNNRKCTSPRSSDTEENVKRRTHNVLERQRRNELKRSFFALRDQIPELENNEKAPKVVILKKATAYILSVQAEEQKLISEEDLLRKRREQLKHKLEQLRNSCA

SMILES: CCCCCC(=O)C1=C(O)C(=O)c2c(O)c(O)cc(O)c2C1=O
- Activity [1]: 50.1%
- Activity [2]: 15.8%
- inhibition [3]: Tde
- Activity_index [4]: 0.196
- Activity [5]: 70.1%
- Activity [6]: 6.9%
- Activity [7]: Active
- Activity [8]: 1.75
- Activity [9]: Active
- Activity [10]: Active
- Activity [11]: 98.1%
- inhibition [12]: Active
- inhibition [13]: Active
- Activity [14]: 96.7%
- Activity [15]: 95.2%
- inhibition [16]: Active
- viability at 24 h, 100 µM [17]: 0.21%
- Activity [18]: 4.17%
- inhibition [19]: Active
- inhibition [20]: Dose-dependent effect
- inhibition [21]: Dose-dependent effect
- inhibition [22]: Dose-dependent effect
- Activity [23]: 74.9%
- Activity [24]: 44.1%
- EC50 at 24 h [25]: 56.1 µM
- EC50 at 24 h [26]: 15.1 µM
- Activity_index [27]: 1.23

Reference: ChEMBL document CHEMBL3868590, “Quambalarine B, a Secondary Metabolite from Quambalaria cyanescens with Potential Anticancer Properties” (J Nat Prod, 2016)
